Data: ChEMBL document CHEMBL4689842, “EUbOPEN Chemogenomics Library wave 1” (2021)
Several values for one entry are separate records, joined by “and”; a condition that tells them apart may be missing. Equal values may be shown once.

Tested on: Fibroblast
Test: Multiplex assay against human fibroblast
Assay type: toxicity, cell-based
Summary of the method: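 With compound added, live cells were imaged on a CQ1 microscope at 37°C and 5% CO2; staining with Hoechst33342, BioTracker Green Microtubule Cytoskeleton Dye, MitoTracker Red and Annexin V Alexa Fluor 680 had been done at seeding. The CellPathfinder machine-learning gating scheme split cells into Hoechst high-intensity objects or normal cells, normal cells into healthy, pyknosed or fragmented nuclei, and pyknosed cells into mitotic or apoptotic. The tubulin, mitochondrial-mass and membrane-permeability phenotypes are per cents of healthy-nucleus cells.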

[1] = 12 h, 1 µM, compound concentration 1 uM, replicate 1
[2] = 12 h, 1 µM, compound concentration 1 uM, replicate 2
[3] = 12 h, 10 µM, compound concentration 10 uM, replicate 1
[4] = 12 h, 10 µM, compound concentration 10 uM, replicate 2
[5] = 24 h, 1 µM, compound concentration 1 uM, replicate 1
[6] = 24 h, 1 µM, compound concentration 1 uM, replicate 2
[7] = 24 h, 10 µM, compound concentration 10 uM, replicate 1
[8] = 24 h, 10 µM, compound concentration 10 uM, replicate 2

With `CNCc1ccc(-c2cc(-c3nc(-c4ccc(S(=O)(=O)C(C)C)cc4)cnc3N)on2)cc1` [BERZOSERTIB] the “Population Apoptotic (%)” value [1] was 45% and 78%, the “Population Fragmented Nuclei (%)” value [1] was 22% and 31% and the “Population Hoechst High Intensity Objects (%)” value [1] was 63% and 99%. The “Population Membrane Permeable-Phenotype (%)” value [1] was 1%, the “Population Mitochondria Different-Phenotype (%)” value [1] was 0% and the “Population Mitotic Cells (%)” value [1] was 54% and 21%. The “Population Pyknosed Nuclei (%)” value [1] was 54% and 63%, the “Population Apoptotic (%)” value [2] was 47% and 100% and the “Population Fragmented Nuclei (%)” value [2] was 47% and 96%. The “Population Hoechst High Intensity Objects (%)” value [2] was 68% and 95%, the “Population Membrane Permeable-Phenotype (%)” value [2] was 14% and 0% and the “Population Mitochondria Different-Phenotype (%)” value [2] was 4%. The “Population Tubulin-Different-Phenotype (%)” value [2] was 0%, the “Population Apoptotic (%)” value [3] was 51% and 76% and the “Population Fragmented Nuclei (%)” value [3] was 24% and 41%. For the same compound, the “Population Healthy Nuclei (%)” value [3] was 21%, the “Population Hoechst High Intensity Objects (%)” value [3] was 64% and 99% and the “Population Membrane Permeable-Phenotype (%)” value [3] was 5%. The “Population Mitochondria Different-Phenotype (%)” value [3] was 1%, the “Population Mitotic Cells (%)” value [3] was 48% and 23% and the “Population Pyknosed Nuclei (%)” value [3] was 54%. For the same compound, the “Population Tubulin-Different-Phenotype (%)” value [3] was 8%, the “Total Cell Count” value [3] was 976 and 2548 and the “Population Apoptotic (%)” value [4] was 48% and 100%. For the same compound, the “Population Fragmented Nuclei (%)” value [4] was 54% and 93%, the “Population Hoechst High Intensity Objects (%)” value [4] was 69% and 96% and the “Population Membrane Permeable-Phenotype (%)” value [4] was 12% and 0%. The “Population Mitochondria Different-Phenotype (%)” value [4] was 6% and 0%, the “Population Tubulin-Different-Phenotype (%)” value [4] was 3% and 0% and the “Population Fragmented Nuclei (%)” value [5] was 66% and 26%. For the same compound, the “Population Hoechst High Intensity Objects (%)” value [5] was 99% and 67%, the “Population Membrane Permeable-Phenotype (%)” value [5] was 0% and 1% and the “Population Mitochondria Different-Phenotype (%)” value [5] was 0%. The “Population Mitotic Cells (%)” value [5] was 100% and 57%, the “Population Pyknosed Nuclei (%)” value [5] was 33% and 40% and the “Population Tubulin-Different-Phenotype (%)” value [5] was 0%. For the same compound, the “Population Apoptotic (%)” value [6] was 37% and 100%, the “Population Fragmented Nuclei (%)” value [6] was 53% and 94% and the “Population Hoechst High Intensity Objects (%)” value [6] was 69% and 96%. For the same compound, the “Population Membrane Permeable-Phenotype (%)” value [6] was 25%, the “Population Mitochondria Different-Phenotype (%)” value [6] was 12% and the “Population Fragmented Nuclei (%)” value [7] was 0% and 19%. For the same compound, the “Population Hoechst High Intensity Objects (%)” value [7] was 100% and 68%, the “Population Membrane Permeable-Phenotype (%)” value [7] was 0% and 8% and the “Population Mitochondria Different-Phenotype (%)” value [7] was 0%. The “Population Tubulin-Different-Phenotype (%)” value [7] was 0%, the “Population Apoptotic (%)” value [8] was 54% and the “Population Fragmented Nuclei (%)” value [8] was 93% and 42%. For the same compound, the “Population Hoechst High Intensity Objects (%)” value [8] was 97% and 74%, the “Population Mitochondria Different-Phenotype (%)” value [8] was 7% and the “Population Mitotic Cells (%)” value [8] was 45%. The “Population Pyknosed Nuclei (%)” value [8] was 33% and the “Population Tubulin-Different-Phenotype (%)” value [8] was 11%.
